≈ marks a conversion by molar mass, not a printed value.

In test [1] the test system is Vesicular stomatitis virus. The test is described as follows: Evaluation of antiviral activity against Vesicular stomatitis virus. The format is functional. The method in brief: (§1)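 Virus-induced cytopathogenicity scored in primary rabbit kidney cell cultures. Value is the minimum concentration reducing cytopathogenicity by 50%. Cytotoxicity on uninfected cells was read as the minimal concentration causing a microscopically detectable change in normal cell morphology, tested up to 400 μg/mL.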

Test [2] addresses Thymidylate synthase (Mus musculus) (UniProt P07607). The test is described as follows: Compound was evaluated for the inhibition of L1210 Thymidylate synthase. In outline: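 Thymidylate (dTMP) synthetase inhibition measured with a partially purified extract of L1210 cells as the enzyme source.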
Test [3] has as its system Human alphaherpesvirus 2. The test is described as follows: Evaluation of antiviral activity against Herpes simplex virus type 2 (HSV-2) strain G. It is filed as functional. The method in brief:
as §1

For test [4], the system named is Human alphaherpesvirus 2. Nature of the test: Evaluation of antiviral activity against Herpes simplex virus type 2 (HSV-2) strain Lyons. It is filed as functional. In outline:
as §1

The test system of another test is Raji. Nature of the test: Evaluation of antitumor activity against thymidine kinase deficient Raji cell line. The format is functional. Particulars: Homo sapiens, read-out: ID50 (the source's name).
For test [5], the system named is Human alphaherpesvirus 2. Nature of the test: Evaluation of antiviral activity against Herpes simplex virus type 2 (HSV-2) strain 196. It is filed as functional. In outline: as §1
The subject of test [6] is Human alphaherpesvirus 1. Nature of the test: Evaluation of antiviral activity against Herpes simplex virus type 1 (HSV-1) strain F. It is filed as functional. In outline:
as §1

Test [7] relates to L1210. Nature of the test: Evaluation of cytostatic activity by using antitumor assays against murine leukemia L1210 cells. The format is functional. The note with it: Mus musculus, read-out: ID50 (the source's name).
In test [8] the test system is L1210. Nature of the test: Evaluation of antitumor activity against mutant murine leukemia L1210 cells. The format is functional. Particulars: Mus musculus, read-out: ID50 (the source's name). In outline:
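Proliferation of mutant murine leukemia L1210/BdUrd cells, selected from parental L1210/0 for growth in 260 μg/mL 5-bromo-2'-deoxyuridine. Value is the dose inhibiting proliferation by 50%.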

A further test has as its system Vaccinia virus. Nature of the test: Evaluation of antiviral activity against Vaccinia virus. It is filed as functional. The note with it: Orthopoxvirus vaccinia. In outline:
as §1

In test [9] the test system is Human alphaherpesvirus 1. Nature of the test: Evaluation of antiviral activity against Herpes simplex virus type 1 (HSV-1) strain KOS. It is filed as functional. In outline: as §1
Test [10] has as its system Human alphaherpesvirus 1. Nature of the test: Evaluation of antiviral activity against Herpes simplex virus type 1 (HSV-1) strain McIntyre. It is filed as functional. In outline: as §1
For another test, the species on record is Homo sapiens. Nature of the test: Evaluation for antitumor activity against human lymphoblast Raji cells. The format is functional. The note with it: Homo sapiens, Raji; read-out: ID50 (the source's name).

Thymidylate synthase (Mus musculus), sequence (P07607 whole entry, looked up): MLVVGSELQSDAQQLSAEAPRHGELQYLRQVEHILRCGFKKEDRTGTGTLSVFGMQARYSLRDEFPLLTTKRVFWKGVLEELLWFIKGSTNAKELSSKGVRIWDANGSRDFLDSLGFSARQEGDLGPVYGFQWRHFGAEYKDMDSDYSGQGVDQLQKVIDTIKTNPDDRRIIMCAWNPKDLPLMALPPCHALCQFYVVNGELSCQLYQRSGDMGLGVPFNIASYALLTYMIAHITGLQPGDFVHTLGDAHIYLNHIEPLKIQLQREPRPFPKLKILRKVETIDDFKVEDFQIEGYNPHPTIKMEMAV

In the case of `O=c1[nH]c(=O)n([C@H]2C[C@H](O)[C@@H](COP(=O)(O)O)O2)cc1C(F)(F)F`, the MIC50 in test [1] is more than 400 µg/mL; in the test on Human alphaherpesvirus 2 [3], 0.7 µg/mL (≈ 1.86 µM); against Human alphaherpesvirus 2 [4], 0.6 µg/mL (≈ 1.59 µM); against Human alphaherpesvirus 2 [5] it was 0.7 µg/mL (≈ 1.86 µM); with Human alphaherpesvirus 1 [6] it was 0.7 µg/mL (≈ 1.86 µM); in the test on Vaccinia virus, 0.2 µg/mL (≈ 0.532 µM). The MIC50 in the test on Human alphaherpesvirus 1 [9] came out at 0.7 µg/mL (≈ 1.86 µM); with Human alphaherpesvirus 1 [10] it was 0.4 µg/mL (≈ 1.06 µM). The Ki/Km in [2] came out at 0.061. The IC50 with Raji was 212 µg/mL (≈ 564 µM); in the test with L1210 [7], 0.017 µg/mL (≈ 0.0452 µM); in the test on L1210 [8], 38 µg/mL (≈ 101 µM); in the test filed under Homo sapiens it was 0.169 µg/mL (≈ 0.449 µM).
As for `O=c1[nH]c(=O)n([C@H]2C[C@H](O)[C@@H](CO)O2)cc1Cl` [CHLORODEOXYURIDINE], the MIC50 is more than 400 µg/mL in [1]; 1 µg/mL (≈ 3.81 µM) with Human alphaherpesvirus 2 [3]; 2 µg/mL (≈ 7.61 µM) in the test on Human alphaherpesvirus 2 [4]; 2 µg/mL (≈ 7.61 µM) against Human alphaherpesvirus 2 [5]; 0.7 µg/mL (≈ 2.67 µM) in the test on Human alphaherpesvirus 1 [6]; 0.2 µg/mL (≈ 0.761 µM) in the test on Vaccinia virus. Besides, the MIC50 with Human alphaherpesvirus 1 [9] and with Human alphaherpesvirus 1 [10] was 2 µg/mL (≈ 7.61 µM) each time. Further, the IC50 in the test on Raji is more than 1000 µg/mL; in the test with L1210 [7] it was 21.3 µg/mL (≈ 81.1 µM); with L1210 [8] it was 339 µg/mL (≈ 1290 µM); in the test filed under Homo sapiens, 8.54 µg/mL (≈ 32.5 µM).
For `COP1(=O)OC[C@H]2O[C@@H](n3cc(Br)c(=O)[nH]c3=O)C[C@@H]2O1` (some centres undefined), the MIC50 in [1] was more than 200 µg/mL; with Human alphaherpesvirus 2 [3] it was more than 200 µg/mL; in the test on Human alphaherpesvirus 2 [4], 70 µg/mL (≈ 183 µM); in the test on Human alphaherpesvirus 2 [5], more than 200 µg/mL; in the test on Human alphaherpesvirus 1 [6] it was more than 200 µg/mL; in the test on Vaccinia virus, 10 µg/mL (≈ 26.1 µM). Further, the MIC50 against Human alphaherpesvirus 1 [9] and with Human alphaherpesvirus 1 [10] was more than 200 µg/mL throughout. For the same compound, the IC50 in the test with Raji, in the test on L1210 [7], in the test with L1210 [8] and in the test filed under Homo sapiens was more than 100 µg/mL each time.
Consider `O=c1[nH]c(=O)n([C@H]2C[C@H](O)[C@@H](CO)O2)cc1Br` [BROXURIDINE], for which the MIC50 was more than 400 µg/mL in test [1]; 0.2 µg/mL (≈ 0.651 µM) against Human alphaherpesvirus 2 [3]; 0.07 µg/mL (≈ 0.228 µM) against Human alphaherpesvirus 2 [4]; 0.2 µg/mL (≈ 0.651 µM) with Human alphaherpesvirus 2 [5]; 0.2 µg/mL (≈ 0.651 µM) with Human alphaherpesvirus 1 [6]; 0.07 µg/mL (≈ 0.228 µM) against Vaccinia virus. Also, the MIC50 in the test on Human alphaherpesvirus 1 [9] and in the test with Human alphaherpesvirus 1 [10] was 0.2 µg/mL (≈ 0.651 µM) each time. The IC50 was more than 1000 µg/mL with Raji, 33.8 µg/mL (≈ 110 µM) with L1210 [7], more than 1000 µg/mL in the test with L1210 [8] and 17.5 µg/mL (≈ 57 µM) in the test listed under Homo sapiens.
As to `O=c1[nH]c(=O)n([C@H]2C[C@H](O)[C@@H](CO)O2)cc1F` [FLOXURIDINE], the MIC50 in test [1] was more than 200 µg/mL; against Human alphaherpesvirus 2 [3], 8 µg/mL (≈ 32.5 µM); against Human alphaherpesvirus 2 [4], 10 µg/mL (≈ 40.6 µM); with Human alphaherpesvirus 2 [5], 150 µg/mL (≈ 609 µM); against Human alphaherpesvirus 1 [6], 8 µg/mL (≈ 32.5 µM); against Vaccinia virus, 0.1 µg/mL (≈ 0.406 µM). The MIC50 is 6 µg/mL (≈ 24.4 µM) in the test with Human alphaherpesvirus 1 [9] and 4 µg/mL (≈ 16.2 µM) against Human alphaherpesvirus 1 [10]. The IC50 with Raji stood at 1.55 µg/mL (≈ 6.3 µM); with L1210 [7], 0.02 µg/mL (≈ 0.0812 µM); in the test with L1210 [8] it was 1.8 µg/mL (≈ 7.31 µM); in the test listed under Homo sapiens, 0.004 µg/mL (≈ 0.0162 µM).
Turning to `O=c1[nH]c(=O)n([C@H]2C[C@H](O)[C@@H](CO)O2)cc1I` [IDOXURIDINE], the MIC50 in test [1] was more than 400 µg/mL; against Human alphaherpesvirus 2 [3], 0.2 µg/mL (≈ 0.565 µM); in the test with Human alphaherpesvirus 2 [4], 0.1 µg/mL (≈ 0.282 µM); against Human alphaherpesvirus 2 [5], 0.4 µg/mL (≈ 1.13 µM); against Human alphaherpesvirus 1 [6] it was 0.2 µg/mL (≈ 0.565 µM); with Vaccinia virus, 0.2 µg/mL (≈ 0.565 µM). In addition, the MIC50 in the test with Human alphaherpesvirus 1 [9] and against Human alphaherpesvirus 1 [10] was 0.2 µg/mL (≈ 0.565 µM) in each case. The IC50 is more than 500 µg/mL in the test with Raji, 16 µg/mL (≈ 45.2 µM) in the test with L1210 [7], more than 500 µg/mL in the test with L1210 [8] and 8 µg/mL (≈ 22.6 µM) in the test filed under Homo sapiens.
On to `O=c1[nH]c(=O)n([C@H]2C[C@H](O)[C@@H](CO)O2)cc1/C=C/Br` [BRIVUDINE], for which the MIC50 in test [1] is more than 400 µg/mL; against Human alphaherpesvirus 2 [3], 4 µg/mL (≈ 12 µM); against Human alphaherpesvirus 2 [4], 7 µg/mL (≈ 21 µM); with Human alphaherpesvirus 2 [5], 70 µg/mL (≈ 210 µM); with Human alphaherpesvirus 1 [6], 0.02 µg/mL (≈ 0.06 µM); in the test on Vaccinia virus it was 4 µg/mL (≈ 12 µM). Besides, the values for the MIC50 against Human alphaherpesvirus 1 [9] and in the test with Human alphaherpesvirus 1 [10] were 0.02 µg/mL (≈ 0.06 µM) and 0.07 µg/mL (≈ 0.21 µM), respectively.
With `O=c1[nH]c(=O)n([C@H]2C[C@H](O)[C@@H](COP(=O)(O)O)O2)cc1Br`, the MIC50 in [1] was more than 400 µg/mL; in the test with Human alphaherpesvirus 2 [3] it was 0.2 µg/mL (≈ 0.517 µM); in the test on Human alphaherpesvirus 2 [4], 0.07 µg/mL (≈ 0.181 µM); in the test with Human alphaherpesvirus 2 [5], 0.2 µg/mL (≈ 0.517 µM); against Human alphaherpesvirus 1 [6], 0.2 µg/mL (≈ 0.517 µM); in the test on Vaccinia virus, 0.07 µg/mL (≈ 0.181 µM). In addition, the MIC50 against Human alphaherpesvirus 1 [9] and with Human alphaherpesvirus 1 [10] was 0.2 µg/mL (≈ 0.517 µM) in each case. For the same compound, the Ki/Km in [2] is 2.16. Besides, the IC50 with Raji was more than 1000 µg/mL; in the test on L1210 [7], 34.6 µg/mL (≈ 89.4 µM); with L1210 [8], 457 µg/mL (≈ 1180 µM); in the test filed under Homo sapiens, 26 µg/mL (≈ 67.2 µM).

The record behind these values is ChEMBL document CHEMBL1123311, “Synthesis and antitumor and antiviral properties of 5-halo- and 5-(trifluoromethyl)-2'-deoxyuridine 3',5'-cyclic monophosphates and neutral triesters” (1986).
